From PubChem BioAssay
OX1R antag-1 = antagonists of human orexin 1 receptor (OX1R); 330,000 tested, 1.8% active; inhibition, % at 6.6 µM; OX1R-expressing cells, FRET antagonist read-out; AID 485270; O43613; in the data active means inhibition mostly above about 38%, no sharp cut-off; inactive means mostly below about 40%
Target sequence (O43613 whole entry, looked up): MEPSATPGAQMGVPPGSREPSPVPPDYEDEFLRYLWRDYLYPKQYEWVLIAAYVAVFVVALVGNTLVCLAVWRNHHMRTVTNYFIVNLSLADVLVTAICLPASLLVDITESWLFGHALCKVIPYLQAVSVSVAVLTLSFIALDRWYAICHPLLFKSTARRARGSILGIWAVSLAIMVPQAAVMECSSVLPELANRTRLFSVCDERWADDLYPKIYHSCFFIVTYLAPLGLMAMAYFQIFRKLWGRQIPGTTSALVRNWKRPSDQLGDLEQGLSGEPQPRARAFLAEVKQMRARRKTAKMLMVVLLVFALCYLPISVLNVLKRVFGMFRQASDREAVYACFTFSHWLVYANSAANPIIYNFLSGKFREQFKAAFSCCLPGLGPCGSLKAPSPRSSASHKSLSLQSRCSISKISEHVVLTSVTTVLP
OX1R antag-2 = blocks the human orexin 1 receptor | O43613 | AID 434989 | CHO/OX1R cells, Fluo-8 calcium fluorescence, orexin A | 330,000 tested, 0.43% active | inhibition, % at 5 µM;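 active means inhibition above its plate's threshold, mean inhibition of all tested compounds on the plate plus 3 SD, cut at about 37% in these data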
TAAR1 ag = human TAAR1 agonism | Q96RJ0 | CHO RD-HGA16 TAAR1, Fluo-8 calcium fluorescence; vehicle wells 0%, saturating PEA agonist 100% | activation, % at 3 µM | 360,000 tested, 0.99% active | AID 624467;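 active means activation above the mean activation of all test compounds in the run plus 3 SD, cut at about 38% in these data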
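Benchmarks: low control DMSO, high control PEA (EC100); System: CHO RD-HGA16 cells carrying human TAAR1 plus Gα16; Detection: Fluo-8 fluorescence, 5 s baseline then 140 s kinetic read; Schedule: 17-24 h plating, Fluo-8 75 min 37 °C, 30 min RT; Read-out basis: % activation from peak over basal fluorescence ratio, DMSO-to-PEA scaled.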
NTR1 agonist = activates human neurotensin receptor 1 | NTR1-U2OS beta-arrestin-GFP spot imaging, agonist mode | activation, % at 20 µM | 330,000 tested, 0.17% active | AID 493036;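 active means activation at or above 40% of the spot to cytoplasm intensity ratio, with at least 20 cells analyzed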
CHO parental Ca = counter-screen for OX1R antagonists: effect in parental CHO cells | parental CHO-K1, ATP-induced calcium, Fluo-8 fluorescence | inhibition, % at 5.6 µM | 330,000 tested, 0.63% active | AID 463079;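 active means inhibition above that plate's mean sample inhibition plus 3 SD, cut at about 26% in these data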
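Test system: parental CHO cells; detection: calcium-sensitive Fluo-8 fluorescence; evaluation: percent inhibition of calcium signal; also added: ATP as calcium-mobilizing challenge; repeats: one well per compound; control set: ATP-challenged DMSO wells low, unchallenged DMSO wells high; compound: single nominal dose of 5.6 µM per compound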
TAAR1 antag = human TAAR1 antagonism; CHO RD-HGA16 TAAR1, Fluo-8 calcium fluorescence, antagonist; Q96RJ0; inhibition, % at 3 µM; 360,000 tested, 1.5% active;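 active means inhibition above a per-plate cutoff, the mean inhibition of test compounds on that plate plus 3 SD, cut at about 49% in these data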
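Test system: RD-HGA16 CHO cells with stable hTAAR1 and Gα16 / Probe or stimulus: EC80 β-phenethylamine stimulus / Times: seeding 17-24 h prior, 75-min 37 °C, 30-min RT dye loading / Detection: Fluo-8 calcium-sensitive fluorescence / Read-out basis: % inhibition scaled between DMSO and EC80 PEA controls / Repeats: singlicate, one well per test compound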
nonsel antag count = counter-screen for TAAR1 antagonists: nonselective antagonists; shares compounds with TAAR1 antag; counterscreen cell line, calcium fluorescence, antagonist mode; inhibition, % at 3 µM; 2,400 tested, 77% active; in the data active means inhibition above about 22%;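 further: CHO-Ga16 host cells stimulated with ATP at an EC80 level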
TAAR1 ant conf = confirmation of human TAAR1 antagonists. shares compounds with TAAR1 antag. TAAR1-expressing cells, fluorescence antagonist read-out. inhibition, % at 3 µM. 2,400 tested, 40% active. AID 651785; in the data active means inhibition above about 49%;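 further: CHO-Ga16 host cells challenged with agonist PEA near its EC80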
Ga16 ag counter = nonselective Ga16 agonism, counter-screen | shares compounds with TAAR1 antag | AID 651953 | 2,400 tested, 18% active | activation, % at 3 µM | Ga16-expressing cells, calcium fluorescence, agonist counterscreen; in the data active means activation above about 12%
TAAR1 ag counter = counter-screen for human TAAR1 antagonists: TAAR1 agonists; activation, % at 3 µM; 2,400 tested, 2% active; shares compounds with TAAR1 antag; hTAAR1 cell line, fluorescence activation, agonist mode; in the data active means activation above about 37%;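 further: CHO cells stably expressing TAAR1 with calcium dye readout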
Of the large screens only hits and unclear results are named; the others gave an inactive call (follow-up assays come after a bar, where shown). A selection: hits, their analogues and other compounds. The true share with any hit is near 4%.

CC(C)(C)C(=O)COC(=O)c1ccc(N)c([N+](=O)[O-])c1	none
O=C(NC1CCCCC1)OC[C@@H]1CSCCS(=O)(=O)N1	none (no result: OX1R antag-1, OX1R antag-2, NTR1 agonist, CHO parental Ca)
CCOc1cccc(CN2CCC(Oc3ccc(C(=O)NCc4ccccn4)cc3)CC2)c1	none
COc1ccccc1N1CCN(c2nc3ccccc3nc2C(C#N)C(=O)OC(C)C)CC1 (stereo unspecified)	TAAR1 antag 73 | nonsel antag count inactive | TAAR1 ant conf inactive | Ga16 ag counter inactive | TAAR1 ag counter inactive
CCn1c(NC(=O)c2cccc(Cn3cc(Cl)cn3)c2)nc2ccccc21	TAAR1 antag 66 | nonsel antag count 26 | TAAR1 ant conf inactive | Ga16 ag counter inactive | TAAR1 ag counter inactive
COc1cc(F)ccc1S(=O)(=O)N1CCN(c2ccccc2)CC1	none
O=c1[nH]c2cc3c(cc2cc1CN(CCc1ccccc1)Cc1nnnn1CC1CCCO1)OCO3 (stereo unspecified)	none
CCS(=O)(=O)c1ccc(-c2csc(-c3ccccc3)n2)c(Cl)c1Cl	TAAR1 antag 68 | nonsel antag count 24 | TAAR1 ant conf inactive | Ga16 ag counter inactive | TAAR1 ag counter inactive
COc1cc(-c2cc(C(=O)Nc3ccc(C)c(S(=O)(=O)N4CCOCC4)c3)c3ccccc3n2)cc(OC)c1OC	TAAR1 antag 74 | nonsel antag count 40 | TAAR1 ant conf 55 | Ga16 ag counter inactive | TAAR1 ag counter inactive
COc1ccc(-c2ccc(/C=N/N3C(=O)C4C5C=CC(C6CC56)C4C3=O)o2)c([N+](=O)[O-])c1 (stereo unspecified)	TAAR1 antag 56.2 | nonsel antag count 30.8 | TAAR1 ant conf 51.8 | Ga16 ag counter inactive | TAAR1 ag counter inactive
CC(C(=O)Nc1ccccc1)N(c1cccc(Cl)c1)S(C)(=O)=O (stereo unspecified)	none
CCN(CC(=O)Nc1c(F)cccc1F)C(=O)c1cc(-c2cccs2)nn1-c1ccccc1	TAAR1 antag 72 | nonsel antag count 27 | TAAR1 ant conf inactive | Ga16 ag counter inactive | TAAR1 ag counter inactive
Cc1ccc(S(=O)(=O)N/N=C2/CCCCC2C2CCCCC2)cc1[N+](=O)[O-] (stereo unspecified)	none
CCN(CC)C(=O)c1ccccc1NC(=O)c1ccccc1	none
CCN=C(NCC)SC1CC(=O)N(c2cccc(OCC)c2)C1=O (stereo unspecified)	TAAR1 antag 71 | nonsel antag count 26 | TAAR1 ant conf 50 | Ga16 ag counter inactive | TAAR1 ag counter inactive
Cc1[nH]c(=O)[nH]c(=O)c1S(=O)(=O)N1CCCC(C(=O)NCCc2ccccc2)C1 (stereo unspecified)	none
NC(=O)c1ccsc1NC(=O)COC(=O)/C=C/c1ccccc1	TAAR1 antag 79 | nonsel antag count 41 | TAAR1 ant conf 74 | Ga16 ag counter 17 | TAAR1 ag counter inactive
Cc1ccc(NC(=O)c2cc(C(C)(C)C)nn2Cc2ccccc2)cc1	TAAR1 antag 61.0 | nonsel antag count 24.3 | TAAR1 ant conf inactive | Ga16 ag counter inactive | TAAR1 ag counter inactive
O=C(c1ccccc1F)N1CCN(c2ccc([N+](=O)[O-])c3ncccc23)CC1	none
Cc1ccc(-c2csc(N3CCN(CCCn4c(-c5ccncc5)nc5ccccc54)CC3)n2)cc1	TAAR1 antag 55.5 | nonsel antag count 24.7 | TAAR1 ant conf inactive | Ga16 ag counter inactive | TAAR1 ag counter inactive
Cc1ccc(OCC(=O)Nc2cccc(-c3nnc(-c4ccccc4)o3)c2)c(C)c1	TAAR1 antag 65.9 | nonsel antag count 41.4 | TAAR1 ant conf 64.0 | Ga16 ag counter inactive | TAAR1 ag counter inactive
